Experimental data published in ChEMBL document CHEMBL3046679, “Design, synthesis, and biological activities of arylmethylamine substituted chlorotriazine and methylthiotriazine compounds” (J Agric Food Chem, 2011).
The source made the active and inactive calls. No cut-off for these calls is given here.

How the values were obtained:
Arabidopsis thaliana = assay: Herbicidal activity against Arabidopsis thaliana assessed as growth inhibition at 10 ppm by 96-well plate test; assay type: functional; conditions: read-out: GI
Procedure, shortened: (§1)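 96-well plate herbicide screen: Arabidopsis thaliana at 10 ppm and Poa annua at 32 ppm, two replicates. Plates incubated seven days in a controlled-environment cabinet. Each replicate scored 0 (no visible effect) or 99 (herbicidal effect); values are the mean of the two. Atrazine used as reference.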

Heliothis virescens = assay: Insecticidal activity against Lepidoptera Heliothis virescens (tobacco budworm) assessed as mortality at 1000 ppm by leaf-disk assay; assay type: functional, organism-based
Procedure, shortened: (§2)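 Leaf-disk assay at 1000 ppm, three replicates. Plates kept 5–9 days in controlled-environment cabinets. Mortality judged against untreated wells: 99 for significant mortality, 0 otherwise. Values are the mean of three; thiamethoxam and indoxacarb used as positive controls.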

Poa annua = assay: Herbicidal activity against Poa annua assessed as growth inhibition at 32 ppm by 96-well plate test; assay type: functional; conditions: read-out: GI; procedure, shortened: as §1
Echinochloa crus-galli [1] = assay: Herbicidal activity against Echinochloa crus-galli (barnyard grass) at 1.5 kg/ha preemergence treatment measured after 10 days by glasshouse test; assay type: functional; conditions: pre-emergence, 240 h
Procedure, shortened: (§3)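 Glasshouse pre/postemergence test, each treatment in triplicate. Above-ground fresh weight measured 10 days after treatment. Result expressed as percent inhibition versus control, from 0 (no control) to 100 (complete control); glyphosate used as positive control.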

Pythium dissimile = assay: Fungicidal activity against Pythium dissimile assessed as inhibition of mycelia growth at 2 ppm; assay type: functional, organism-based
Procedure, shortened: (§4)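 Mycelial growth test in 96-well plates: compound incorporated into artificial growth medium at 2 ppm, two replicates per rate. Each well scored 99 for complete, 55 for partial or 0 for no inhibition. Values are the mean across replicates; azoxystrobin and prochloraz used as positive controls.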

Amaranthus retroflexus [2] = assay: Herbicidal activity against Amaranthus retroflexus assessed as growth inhibition at 1 kg/ha postemergence treatment by glasshouse test; assay type: functional; conditions: post-emergence, read-out: GI
Procedure, shortened: (§5)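 Glasshouse screen with pre- or postemergence application at 1.0 kg/ha. Result given as percent inhibition of plant growth; norflurazon and glyphosate used as controls.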

Aphididae = assay: Insecticidal activity against Aphididae (aphids) assessed as mortality at 1000 ppm by leaf-disk assay; assay type: functional, organism-based; procedure, shortened: as §2
Amaranthus retroflexus [3] = assay: Herbicidal activity against Amaranthus retroflexus assessed as growth inhibition at 1 kg/ha preemergence treatment by glasshouse test; assay type: functional; conditions: pre-emergence, read-out: GI; procedure, shortened: as §5
Lolium perenne [4] = assay: Herbicidal activity against Lolium perenne (perennial ryegrass) assessed as growth inhibition at 1 kg/ha preemergence treatment by glasshouse test; assay type: functional; conditions: pre-emergence, read-out: GI; procedure, shortened: as §5
Phytophthora infestans = assay: Fungicidal activity against Phytophthora infestans assessed as inhibition of mycelia growth at 200 ppm; assay type: functional, organism-based
Echinochloa crus-galli [5] = assay: Herbicidal activity against Echinochloa crus-galli (barnyard grass) at 1.5 kg/ha postemergence treatment measured after 10 days by glasshouse test; assay type: functional; conditions: post-emergence, 240 h; procedure, shortened: as §3
Fusarium graminearum = assay: Fungicidal activity against Fusarium graminearum assessed as inhibition of mycelia growth at 2 ppm; assay type: functional, organism-based; procedure, shortened: as §4
Lolium perenne [6] = assay: Herbicidal activity against Lolium perenne (perennial ryegrass) assessed as growth inhibition at 1 kg/ha postemergence treatment by glasshouse test; assay type: functional; conditions: post-emergence, read-out: GI; procedure, shortened: as §5
Botrytis cinerea = assay: Fungicidal activity against Botryotinia fuckeliana assessed as inhibition of mycelia growth at 2 ppm; assay type: functional, organism-based; procedure, shortened: as §4
Brassica napus [7] = assay: Herbicidal activity against Brassica napus (oilseed rape) at 1.5 kg/ha postemergence treatment measured after 10 days by glasshouse test; assay type: functional; conditions: post-emergence, 240 h; procedure, shortened: as §3
Brassica napus [8] = assay: Herbicidal activity against Brassica napus (oilseed rape) at 1.5 kg/ha preemergence treatment measured after 10 days by glasshouse test; assay type: functional; conditions: pre-emergence, 240 h; procedure, shortened: as §3
Stellaria media [9] = assay: Herbicidal activity against Stellaria media assessed as growth inhibition at 1 kg/ha preemergence treatment by glasshouse test; assay type: functional; conditions: pre-emergence, read-out: GI; procedure, shortened: as §5
Stellaria media [10] = assay: Herbicidal activity against Stellaria media assessed as growth inhibition at 1 kg/ha postemergence treatment by glasshouse test; assay type: functional; conditions: post-emergence, read-out: GI; procedure, shortened: as §5
Zymoseptoria tritici = assay: Fungicidal activity against Zymoseptoria tritici assessed as inhibition of mycelia growth at 100 ppm; assay type: functional, organism-based
Digitaria sanguinalis [11] = assay: Herbicidal activity against Digitaria sanguinalis (hairy crabgrass) assessed as growth inhibition at 1 kg/ha postemergence treatment by glasshouse test; assay type: functional; conditions: post-emergence, read-out: GI; procedure, shortened: as §5
Digitaria sanguinalis [12] = assay: Herbicidal activity against Digitaria sanguinalis (hairy crabgrass) assessed as growth inhibition at 1 kg/ha preemergence treatment by glasshouse test; assay type: functional; conditions: pre-emergence, read-out: GI; procedure, shortened: as §5

CSc1nc(NCc2ccc(F)cc2)nc(NC(C)C)n1
inhibition of growth at 10 ppm (Arabidopsis thaliana): 99% | mortality (Heliothis virescens): inactive | inhibition of growth at 32 ppm (Poa annua): 0% | inhibition at 1500 g/ha (Echinochloa crus-galli [1]): 21.4% | inhibition (Pythium dissimile): inactive | inhibition of growth at 1000 g/ha (Amaranthus retroflexus [2]): 100% | mortality (Aphididae): inactive | inhibition of growth at 1000 g/ha (Amaranthus retroflexus [3]): 100% | inhibition of growth at 1000 g/ha (Lolium perenne [4]): 50% | inhibition (Phytophthora infestans): inactive | inhibition at 1500 g/ha (Echinochloa crus-galli [5]): 100% | inhibition (Fusarium graminearum): inactive | inhibition of growth at 1000 g/ha (Lolium perenne [6]): 80% | inhibition (Botrytis cinerea): inactive | inhibition at 1500 g/ha (Brassica napus [7]): 100% | inhibition at 1500 g/ha (Brassica napus [8]): 100% | inhibition of growth at 1000 g/ha (Stellaria media [9]): 90% | inhibition of growth at 1000 g/ha (Stellaria media [10]): 100% | inhibition (Zymoseptoria tritici): inactive | inhibition of growth at 1000 g/ha (Digitaria sanguinalis [11]): 80% | inhibition of growth at 1000 g/ha (Digitaria sanguinalis [12]): 0%
